According to article PMC9122039 (Chembiochem : a European journal of chemical biology, 2022):
Where a SMILES comes first, the peptide text is derived from it. The star is where a group is joined. Cbz = O=C(OCc1ccccc1)*

Legend:
Type in all cases: cell-based
[1] = test system: proteasome (β2 and β5 subunits) in HEK-293T cells; settings: then 3 at 500 nM 1 h; for change of proteasome activity: modulator 5 μM 1 h; for increase of proteasome labeling over DMSO treated samples: modulator 25 μM 1 h; for effect of inhibitor on labeling by 3: inhibitor at two concentrations 1 h
How it was run: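 HEK-293T cells pre-treated 1 h with the test compound (stimulators and inhibitors, each at two concentrations) or DMSO. BODIPY-epoxomicin probe then added at 500 nM for 1 h (2 h total). Proteasome bound by the probe is resolved by SDS-PAGE and in-gel fluorescence is scanned. β2 and β5 band signals are quantified and normalised to DMSO; error bars are standard deviation.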

[2] = test system: proteasome in HEK-293T cells; experiment: Confocal microscopy with probe 3; settings: modulator 25 μM 1 h, then 3 at 500 nM 1 h, PBS wash
How it was run: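 HEK-293T cells on poly-D-lysine-coated glass coverslip chambers; test compound (proteasome stimulator or inhibitor) at 25 μM for 1 h, then BODIPY-epoxomicin probe at 500 nM for another hour. PBS wash removes extracellular or unbound probe. Controls: DMSO plus probe (basal activity) and DMSO without probe. Imaged by confocal in bright field and BodipyFL green channel, with overlay.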

[3] = test system: proteasome in HEK-293T cells; experiment: Flow cytometry with probe 3; settings: modulator 1 h, then 3 for 1 h, rinsed with PBS
How it was run: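 HEK-293T cells get the test compound (stimulator or inhibitor) for 1 h. The BODIPY-epoxomicin probe is then added and incubated another hour. Cells are pelleted and rinsed with PBS to remove unreacted probe. Probe fluorescence is measured by flow cytometry against DMSO-treated samples.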

With `Clc1ccc(COC(Cn2ccnc2)c2ccc(Cl)cc2Cl)c(Cl)c1` (stereo not drawn) [MO, Miconazole] the “change of proteasome activity” value [1] was “significant increase in activity”, the “increase of proteasome labeling over DMSO treated samples” value (from here on “increase of proteasome labeling”) [1] was “at least 40%” and the “change of intracellular fluorescent signal of 3 (confocal microscopy)” value [2] was “remarkable increase in fluorescent signal”. The “change of fluorescent signal of 3 over DMSO treated samples (flow cytometry)” value (“change of fluorescent signal … (flow cytometry)” below) [3] was “increase”.

In the case of `CN1CCN(CCCN2c3ccccc3Sc3ccc(C(F)(F)F)cc32)CC1` [TFP, trifluoperazine], the “change of proteasome activity” value [1] is reported as “significant increase in activity”, the “increase of proteasome labeling” value [1] is reported as “at least 40%” and the “change of fluorescent signal … (flow cytometry)” value [3] is reported as “increase”.

In the case of `CC(C)C[C@@H](C=O)NC(=O)[C@H](CC(C)C)NC(=O)[C@H](CC(C)C)NC(=O)OCc1ccccc1` [MG-132] (Cbz-Leu-Leu-Leu-aldehyde), the “effect of inhibitor on labeling by 3” value [1] is reported as “prevented the binding of (3)”, the “change of intracellular fluorescent signal of 3 (confocal microscopy)” value [2] is reported as “significantly decreased the signal” and the “change of fluorescent signal … (flow cytometry)” value [3] is reported as “decrease”.

With `CCCCC/C=C\C/C=C\C/C=C\C/C=C\CCCC(=O)Nc1ccc(O)cc1` [AM-404] the “increase of proteasome labeling” value [1] was “at least 40%”.

With epoxomicin the “effect of inhibitor on labeling by 3” value [1] was “prevented the binding of (3)”.
